H69AR inhibit – blocks growth of human H69AR lung tumor cells; viability, % at 10 µM; 85,000 tested, 6% active; H69AR lung tumor viability, ATP luminescence, 72 h; hits give low values;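 active = viability at or below 40%; inactive = viability above 40%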;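 note: multidrug resistant small cell line overexpressing MRP-1 efflux transporter; 100% = mean luminescence of untreated control wells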
Lung fibro prol – blocks proliferation of human lung fibroblasts. LL 47 human lung fibroblast viability, ATP luminescence; hits give low values. viability, % at 10 µM. 85,000 tested, 1.1% active;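 active = viability at or below 50% in the single dose screen; inactive = viability above 50%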;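 note: compound exposure lasted 72 h before the ATP readout; 100% = median luminescence of untreated cell-only wells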
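Test system: LL 47 human lung fibroblasts; Quantity: 1,150 cells/well; Buffer or medium: IMEM plus 15% FBS; Dosing: tenfold compound dosing solution, DMSO at 0.1%; Timing: overnight cell rest, 72 h compound treatment at 37 °C; Detection: ATP-based CellTiter-Glo luminescent readout; Read-out basis: viability percentage against median untreated-cell control; Controls: cell-only wells, no compound.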
HCT116 bCat-KO – beta-catenin-lacking colon tumor cell growth suppression. AID 818. viability, % at 10 µM. HCT116 beta-catenin knockout viability, CellTiter-Glo, 60 h; hits give low values. 140,000 tested, 1.5% active;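 active = viability at or under a set limit, the compound median less 4 SD, cut at about 6% in these data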;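 note: 0% = Hyamine 1622 control at 20 µM and 100% = untreated cell control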
HCT116 PTEN-null – suppresses growth of cells with PTEN deletion. HCT116 PTEN-null viability, CellTiter-Glo, 60 h; hits give low values. viability, % at 10 µM. 140,000 tested, 1.2% active. AID 827;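 active = viability at or below a set limit, 4 SD under the median of all tested compounds, cut at about 3.7% in these data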;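 note: PTEN knockout HCT116 line with beta catenin targeted HCT116 as companion control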
HUVEC prolif 384 – blocks proliferation of human endothelial cells | HUVEC proliferation, CellTiter-Glo luminescence, 72 h; hits give low values | viability, % at 10 µM (by protocol) | 86,000 tested, 1.1% active | AID 648;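 active = viability at or below 30%; inactive = viability above 30%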;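 note: 100% = median luminescence of DMSO-only cell control wells on each plate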
Cav3 T inh – inhibitors of human Cav3.2 T-type calcium channel. 100,000 tested, 4% active. B-score at 10 µM. Cav3.2-expressing cells, Fluo-4 calcium fluorescence FDSS; hits give low values. O95180;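 active = single-dose well whose peak fluorescence ratio is a statistical outlier from its plate by either plate-standardised score or position-corrected B-score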
Target sequence (O95180 whole entry, looked up): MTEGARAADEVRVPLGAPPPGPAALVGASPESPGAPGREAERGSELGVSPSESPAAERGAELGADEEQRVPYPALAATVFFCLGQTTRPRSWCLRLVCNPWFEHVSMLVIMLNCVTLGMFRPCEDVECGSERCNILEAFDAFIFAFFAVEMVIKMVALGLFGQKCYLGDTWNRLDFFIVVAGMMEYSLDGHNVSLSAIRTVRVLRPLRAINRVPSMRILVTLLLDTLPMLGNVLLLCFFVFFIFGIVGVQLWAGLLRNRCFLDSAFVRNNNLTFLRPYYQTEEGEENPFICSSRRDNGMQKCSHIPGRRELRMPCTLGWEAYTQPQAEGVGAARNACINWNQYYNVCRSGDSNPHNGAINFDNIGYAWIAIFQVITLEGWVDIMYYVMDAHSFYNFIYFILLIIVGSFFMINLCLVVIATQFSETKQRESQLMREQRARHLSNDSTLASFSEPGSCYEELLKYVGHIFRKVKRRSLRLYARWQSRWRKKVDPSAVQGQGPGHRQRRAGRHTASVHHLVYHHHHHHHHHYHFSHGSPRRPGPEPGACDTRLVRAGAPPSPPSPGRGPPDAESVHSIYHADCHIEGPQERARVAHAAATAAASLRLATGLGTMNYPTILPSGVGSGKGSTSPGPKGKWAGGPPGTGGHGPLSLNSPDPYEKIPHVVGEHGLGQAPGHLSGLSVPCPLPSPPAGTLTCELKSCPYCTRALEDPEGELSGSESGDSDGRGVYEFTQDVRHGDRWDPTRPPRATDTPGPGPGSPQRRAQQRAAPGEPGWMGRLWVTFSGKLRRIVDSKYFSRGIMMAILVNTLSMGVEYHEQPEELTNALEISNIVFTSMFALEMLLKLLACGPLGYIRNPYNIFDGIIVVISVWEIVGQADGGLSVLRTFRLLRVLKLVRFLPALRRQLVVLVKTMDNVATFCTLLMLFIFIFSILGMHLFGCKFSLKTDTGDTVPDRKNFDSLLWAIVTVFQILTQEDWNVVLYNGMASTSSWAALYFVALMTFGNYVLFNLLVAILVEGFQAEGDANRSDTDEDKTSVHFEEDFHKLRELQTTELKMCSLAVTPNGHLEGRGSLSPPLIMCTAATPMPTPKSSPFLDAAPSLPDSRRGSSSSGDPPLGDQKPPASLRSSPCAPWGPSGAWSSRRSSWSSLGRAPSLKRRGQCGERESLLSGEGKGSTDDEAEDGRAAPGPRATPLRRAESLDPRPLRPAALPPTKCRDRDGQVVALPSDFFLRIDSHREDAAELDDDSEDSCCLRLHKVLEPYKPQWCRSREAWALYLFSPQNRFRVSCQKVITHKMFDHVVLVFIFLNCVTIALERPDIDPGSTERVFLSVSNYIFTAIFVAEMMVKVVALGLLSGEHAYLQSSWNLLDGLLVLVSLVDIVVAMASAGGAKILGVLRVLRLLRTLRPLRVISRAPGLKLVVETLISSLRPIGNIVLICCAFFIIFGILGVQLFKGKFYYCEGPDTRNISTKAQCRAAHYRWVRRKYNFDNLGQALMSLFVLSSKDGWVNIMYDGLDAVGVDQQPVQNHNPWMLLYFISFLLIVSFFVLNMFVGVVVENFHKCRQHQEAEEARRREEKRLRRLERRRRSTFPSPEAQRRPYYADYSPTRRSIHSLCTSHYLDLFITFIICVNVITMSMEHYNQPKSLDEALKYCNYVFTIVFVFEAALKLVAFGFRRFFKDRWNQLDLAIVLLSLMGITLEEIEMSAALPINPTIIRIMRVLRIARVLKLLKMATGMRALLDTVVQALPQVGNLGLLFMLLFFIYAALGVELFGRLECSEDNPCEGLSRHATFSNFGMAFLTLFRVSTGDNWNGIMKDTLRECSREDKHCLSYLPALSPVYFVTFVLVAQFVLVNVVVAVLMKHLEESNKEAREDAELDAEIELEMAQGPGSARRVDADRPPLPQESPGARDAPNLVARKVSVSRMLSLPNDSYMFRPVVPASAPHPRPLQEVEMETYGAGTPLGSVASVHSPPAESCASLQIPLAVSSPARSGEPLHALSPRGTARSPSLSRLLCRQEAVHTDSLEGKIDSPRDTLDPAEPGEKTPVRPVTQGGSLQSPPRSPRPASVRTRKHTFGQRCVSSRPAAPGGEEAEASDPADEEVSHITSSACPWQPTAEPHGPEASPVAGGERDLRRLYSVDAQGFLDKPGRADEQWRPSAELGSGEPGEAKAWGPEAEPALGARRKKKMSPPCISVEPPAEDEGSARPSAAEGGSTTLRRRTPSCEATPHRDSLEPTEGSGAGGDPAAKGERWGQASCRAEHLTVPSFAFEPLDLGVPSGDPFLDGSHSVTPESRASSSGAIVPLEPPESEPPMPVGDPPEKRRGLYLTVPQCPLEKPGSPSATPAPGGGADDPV
An asterisk follows results filed as active; nt = no result given. A selection: hits, their analogues and other compounds. The true share with any hit is near 7.1%.

SMILES	H69AR inhibit	Lung fibro prol	HCT116 bCat-KO	HCT116 PTEN-null	HUVEC prolif 384	Cav3 T inh
Cc1ccc(CNC(=O)C(=O)NCC2OCCN2C(=O)c2ccc(Cl)cc2)cc1 (centres undefined)	nt	nt	74	91	nt	-4.4*
COc1cc(-c2nnc(SCc3cccnc3)n2C)cc(OC)c1O	85	106	92	103	103	-0.0084
CCOCCOC(=O)C1=C(C)NC2=C(C(=O)CC(c3cccs3)C2)C1c1ccsc1 (centres undefined)	53	85	101	97	83	-0.94
CCOC(=O)c1c(CSc2ccccc2)n(C)c2cc(Br)c(OCC(O)CNC(CO)(CO)CO)cc12 (centres undefined)	nt	nt	1.5*	2.1*	nt	nt
CCn1c(Cc2ccc(OC)cc2)nnc1SCC(=O)Nc1cccc(C(=O)OC)c1	95	48*	0.9*	0.6*	97	-1.4
O=C(c1ccncc1)N(c1ccc2oc3c(c2c1)CCCC3)S(=O)(=O)c1ccc(F)cc1	nt	nt	96	99	nt	nt
Cc1ccc2c(CC(=O)NCc3ccco3)coc2c1C	27*	55	29	37	53	-9.4*
CC1=NNC(=O)C(CC(=O)Nc2ccc(Cl)c(Cl)c2)C1 (centres undefined)	nt	nt	92	101	nt	nt
COc1ccc(-c2onc(C)c2-c2ccc(C(=O)OC(C)C)o2)c(O)c1	90	110	87	75	83	-5.2*
Cc1cccc(NC(=S)N/N=C2\CC(C)(C)Oc3ccc(O)cc32)c1	nt	nt	3.9*	3.8*	nt	nt
O=C(Nc1nc(-c2ccccn2)cs1)C1CC(=O)N(c2ccc3c(c2)OCCO3)C1 (centres undefined)	nt	nt	25	20	nt	nt
COc1ccc(CN(C(=O)c2ccco2)c2ccc(Br)cc2)cc1OC	nt	90	95	92	102	-4.6*
COc1cccc(C(=O)/C=C/c2ccc(N3CCCCC3)c([N+](=O)[O-])c2)c1	nt	nt	3.1*	2.9*	nt	nt
N#CCCn1cc(/C=N/NC(=O)c2ccncc2)c(-c2ccc(F)cc2)n1	nt	nt	102	105	nt	nt
CCS(=O)(=O)c1ccc2oc(SCC(=O)NC3CCCC(C)C3C)nc2c1 (centres undefined)	87	90	59	71	88	-0.11
Cc1ccc(S(=O)(=O)n2c([N+](=O)[O-])cnc2C)c(C)c1C	nt	nt	89	97	nt	nt
CCOC(=O)c1cnc(SCc2cccc(C)c2)nc1N	80	96	105	112	102	-4.9*
CC(O)[C@H]1CNC(=O)C(=O)N1CCCCC1CCCCC1 (some centres undefined)	nt	nt	nt	nt	nt	0.65
C/C(=C\C1CCCCC1)C(NC(=O)c1ccc(C(F)(F)F)cc1)c1ccc(-c2ccccc2)cc1 (centres undefined)	nt	nt	nt	nt	nt	-0.12
CCCCCOc1ccc(CSC(=N)N)cc1[N+](=O)[O-]	nt	nt	1.9*	1.3*	nt	0.17
COc1ccccc1OCCN1CSC(=S)N(C)C1	nt	nt	4.0*	5	nt	nt
Cc1ccccc1-c1noc(-c2ccc(O)cc2)n1	15*	110	70	64	71	0.54
CC1=C(C)CS(=O)N(S(=O)(=O)c2ccccc2)C1 (centres undefined)	1.8*	40*	91	96	74	-7.9*
CCOC(=O)C1CCN(Cc2ccc(O)c3ncccc23)CC1	1.1*	79	3.0*	1.9*	80	-0.34
CCCCOc1ccc(Br)cc1/C(C)=N/NC1=NCCN1	83	23*	2.4*	2.9*	7.1*	-6.7*
SMILES	H69AR inhibit	Lung fibro prol	HCT116 bCat-KO	HCT116 PTEN-null	HUVEC prolif 384	Cav3 T inh
CC(C)NC(=S)N1CCN(c2ncccn2)CC1	nt	nt	89	97	nt	nt
O=C(CSc1ncn(-c2ccccc2)n1)Nc1nc2ccccc2s1	65	100	72	56	82	-3.1
Cc1[nH]c(-c2ccc3c(c2)OCO3)nc1C(=O)O	nt	nt	55	61	nt	-0.39
COC(=O)c1cccc(Nc2nc3ccccc3nc2C)c1	41	93	50	87	65	1.3
O=C(O)c1cccc2cccnc12	92	97	94	102	112	0.019
O=c1oc2c(CN3CCCCC3)c(O)ccc2cc1-c1nc2ccccc2[nH]1	79	103	nt	nt	94	nt
N#CCCn1cc(/C=N/O)c(-c2ccc(-c3ccccc3)cc2)n1	32*	74	47	39	56	-0.44
CCC(=O)N1c2ccc(S(=O)(=O)CCC(=O)N3CCn4c3nc3ccccc34)cc2CC1C (centres undefined)	1.9*	44*	67	81	88	0.36
Cc1cccc(NC(=O)c2cc([N+](=O)[O-])ccc2NC2CCCCC2)c1	nt	nt	64	65	nt	nt
Cc1ccc(C)c(NC(=O)c2ncn[nH]2)c1	94	95	103	91	100	-4.2*
Cc1cc(=O)oc2c3c4c(cc12)OCCN4CCC3	68	90	56	50	88	-4.1
COc1ccc(OC)c(NS(=O)(=O)c2ccc(NC(C)=O)cc2)c1	34*	93	76	67	91	0.34
COc1ccc(NC(=O)/C(C#N)=C/c2ccc(OCc3ccccc3F)cc2)cc1	nt	nt	99	89	nt	nt
Cc1scc(C(=O)N/N=C/c2ccc(OCC(C)C)cc2)c1C	nt	nt	61	76	nt	-4.3*
CC(N1CCOC1=O)S(=O)(=O)c1ccccc1 (centres undefined)	95	104	97	109	93	-0.59
Cc1cc(OC(=O)c2c(C)cc(OC(=O)c3c(C)cc(O)cc3O)cc2O)cc(O)c1C(=O)O	nt	nt	nt	nt	nt	-1.6
COc1cccc(C(=O)Nc2ccc(NC(=O)C(C)(C)C)cn2)c1	37*	nt	93	98	100	0.67
CCCCC(=O)Nc1cccc(NC(=S)NC(C)=O)c1	nt	nt	96	93	nt	nt
CCOC(=O)c1ccc(NC(=O)COC(=O)Cc2csc(-c3ccccc3)n2)cc1	nt	nt	87	93	nt	nt
Cc1ccc(C)c(Cn2c(=O)n(CCCC(=O)NCc3ccco3)c(=O)c3ccccc32)c1	36*	83	38	31	86	nt
CCc1ccccc1NCC(=O)Nc1ccc(Cl)c(C(F)(F)F)c1	nt	nt	69	58	nt	nt
COCC(C)NC(=O)NC1(C(F)(F)F)Oc2ccc(Cl)cc2O1 (centres undefined)	23*	65	29	34	52	0.11
COc1ccc(C(=O)N2CC3(CC(c4cccc([N+](=O)[O-])c4)=NO3)C[C@H]2C(=O)NCC(N)=O)cc1 (some centres undefined)	nt	nt	99	88	nt	0.2
O=c1/c(=C/c2ccco2)sc2n1CN(c1cccc(Br)c1)CN=2	32*	99	80	74	39	0.19
Cc1ccc(-c2nn(-c3cc(Cl)ccc3[N+](=O)[O-])c(=O)c3ccccc23)cc1C	nt	nt	76	72	nt	-4.6*
CNC(=O)c1sc(N2N=C3/C(=C/c4ccccc4)CCCC3C2c2ccccc2)nc1C (centres undefined)	nt	nt	28	31	nt	-4.4*

Screening data (PubChem BioAssay)
